Common to all, as to type: functional, cell-based
One assay relates to CCRF-CEM. As to the kind of experiment: Cytotoxicity against human CCRF-CEM by XTT assay. A digest of the protocol:
(§1)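 XTT (tetrazolium cleavage by cellular dehydrogenases to formazan) read on plate reader. Cells kept in RPMI-1640 with 10% heat-inactivated FCS, 1% penicillin/streptomycin, 37 °C, 5% CO2. CEM/ADR5000 pulsed with 5000 ng/mL doxorubicin for 3 days every other week to keep P-glycoprotein overexpression. IC50 from dose-response curves, mean ± SD of two to three independent experiments, three parallel measurements each.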

Assay [1] concerns ADR5000 cell line. As to the kind of experiment: Cytotoxicity against human CEM/ADR5000 by XTT assay. A digest of the protocol:
as §1
In general terms: Formazan colour is commonly taken as a measure of viable cells.

The test system of assay [2] is ADR5000 cell line. As to the kind of experiment: Cell cycle arrest in human CEM/ADR5000 cells assessed as accumulation at G0/G1 phase 1 ug/ml after 48 hrs using propidium iodide staining by flow cytometry.
Assay [3] relates to ADR5000 cell line. As to the kind of experiment: Induction of apoptosis in human CEM/ADR5000 cells at 2 ug/mL after 48 hrs using propidium iodide staining by flow cytometry. In general terms: In flow cytometry, cells or beads pass a laser one at a time.
Assay [4] concerns ADR5000 cell line. As to the kind of experiment: Increase in ROS generation in human CEM/ADR5000 cells at 0 001 ug/ml after 24 hrs using 2',7'-dichlorodihydrofluoresceine diacetate staining by flow cytometry. A digest of the protocol: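 Intracellular ROS measured by H2DCFDA staining and flow cytometry. Cells at 5 × 10^5 cells/mL exposed to a range of concentrations, sampled at 6, 24, 48 and 72 h. Fluorescence histograms overlaid on untreated controls. Levels normalised to the median of three nontreated controls.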

Assay [5] has as its system ADR5000 cell line. As to the kind of experiment: Cell cycle arrest in human CEM/ADR5000 cells assessed as accumulation at G0/G1 phase 10 ug/ml after 48 hrs using propidium iodide staining by flow cytometry. In outline:
(§2)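 Nicoletti assay: cells were stained with propidium iodide and read by flow cytometry, counting 10 000 cells per sample. Cells were grown in RPMI-1640 with 10% heat-inactivated FCS and 1% penicillin/streptomycin at 37 °C under 5% CO2. To keep P-glycoprotein overexpressed, CEM/ADR5000 cells were given 5000 ng/mL doxorubicin for 3 days every other week.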

Assay [6] relates to ADR5000 cell line. As to the kind of experiment: Cell cycle arrest in human CEM/ADR5000 cells assessed as accumulation at G2/M phase 0.01 ug/ml after 48 hrs using propidium iodide staining by flow cytometry. In outline: as §2
In assay [7] the test system is ADR5000 cell line. Nature of the assay: Increase in ROS generation in human CEM/ADR5000 cells at 0 01 ug/ml after 72 hrs using 2',7'-dichlorodihydrofluoresceine diacetate staining by flow cytometry.
Assay [8] concerns ADR5000 cell line. As to the kind of experiment: Induction of apoptosis in human CEM/ADR5000 cells at 1 ug/mL after 24 hrs using propidium iodide staining by flow cytometry. A digest of the protocol: as §2
Assay [9] concerns ADR5000 cell line. Nature of the assay: Increase in ROS generation in human CEM/ADR5000 cells at 1 ug/ml after 6 hrs 2',7'-dichlorodihydrofluoresceine diacetate staining by flow cytometry.

Experimental findings from ChEMBL document CHEMBL1177721, “Cytotoxicity of artesunic acid homo- and heterodimer molecules toward sensitive and multidrug-resistant CCRF-CEM leukemia cells” (J Med Chem, 2010) are described below.

Structures are written as SMILES. Active and inactive are the calls of the source. The calls are words filed in the database; no cut-off is given here.

Broadly, the IC50 is the concentration at which inhibition is half-maximal. The low end stands for inhibition by little substance, the high end for a need for much substance.

Consider `C[C@H]1[C@H](OC(=O)CCC(=O)NCCCNC(=O)CCC(=O)O[C@@H]2O[C@@H]3O[C@@]4(C)CC[C@H]5[C@H](C)CC[C@@H]([C@H]2C)[C@@]35OO4)O[C@@H]2O[C@@]3(C)CC[C@H]4[C@H](C)CC[C@@H]1[C@@]24OO3`, for which the values for the IC50 with CCRF-CEM and in the assay on ADR5000 cell line [1] were 1.2 µM and 0.2 µM, respectively. In addition, the result in the assay on ADR5000 cell line [2], with ADR5000 cell line [3] and in the assay on ADR5000 cell line [4] was Active.

Consider `C=C(C)[C@@H]1CC[C@]2(COC(C)=O)CC[C@]3(C)[C@H](CC[C@@H]4[C@@]5(C)CC[C@H](OC(=O)CCC(=O)O[C@@H]6O[C@@H]7O[C@@]8(C)CC[C@H]9[C@H](C)CC[C@@H]([C@H]6C)[C@@]79OO8)C(C)(C)[C@@H]5CC[C@]43C)[C@@H]12`, for which the half-inhibitory concentration (IC50) in the assay with CCRF-CEM turned out to be 31.9 µM; in the assay on ADR5000 cell line [1], 20.8 µM.

For the compound `C=C(C)[C@@H]1CC[C@]2(COC(=O)CCC(=O)O[C@@H]3O[C@@H]4O[C@@]5(C)CC[C@H]6[C@H](C)CC[C@@H]([C@H]3C)[C@@]46OO5)CC[C@]3(C)[C@H](CC[C@@H]4[C@@]5(C)CC[C@H](O)C(C)(C)[C@@H]5CC[C@]43C)[C@@H]12`, the IC50 with CCRF-CEM was determined as 9.7 µM; in the assay on ADR5000 cell line [1], 11.9 µM.

As for `C=C(C)[C@@H]1CC[C@]2(COC(=O)CCC(=O)O[C@@H]3O[C@@H]4O[C@@]5(C)CC[C@H]6[C@H](C)CC[C@@H]([C@H]3C)[C@@]46OO5)CC[C@]3(C)[C@H](CC[C@@H]4[C@@]5(C)CC[C@H](OC(=O)CCC(=O)O[C@@H]6O[C@@H]7O[C@@]8(C)CC[C@H]9[C@H](C)CC[C@@H]([C@H]6C)[C@@]79OO8)C(C)(C)[C@@H]5CC[C@]43C)[C@@H]12`, the IC50 in the assay with CCRF-CEM turned out to be 42.9 µM; in the assay with ADR5000 cell line [1], 42.1 µM.

Take `C[C@@H]1CC[C@H]2[C@@H](C)C(=O)O[C@@H]3O[C@@]4(C)CC[C@@H]1[C@]32OO4` [ARTEMISININ]: the IC50 in the assay on CCRF-CEM stood at 36.9 µM; in the assay with ADR5000 cell line [1], 26.9 µM.

As to `C[C@H]1[C@H](OC(=O)CCC(=O)O)O[C@@H]2O[C@@]3(C)CC[C@H]4[C@H](C)CC[C@@H]1[C@@]24OO3` [ARTESUNATE], the IC50 in the assay on CCRF-CEM worked out at 1.8 µM; in the assay on ADR5000 cell line [1], 1.2 µM. For the same compound, the outcome in the assay on ADR5000 cell line [5], in the assay with ADR5000 cell line [6], with ADR5000 cell line [3] and in the assay with ADR5000 cell line [7] was Active.

Turning to `C=C(C)[C@@H]1CC[C@]2(CO)CC[C@]3(C)[C@H](CC[C@@H]4[C@@]5(C)CC[C@H](O)C(C)(C)[C@@H]5CC[C@]43C)[C@@H]12` [BETULIN], the IC50 in the assay with CCRF-CEM was 50.8 µM; in the assay with ADR5000 cell line [1] it was 56.5 µM.

As for `COc1cccc2c1C(=O)c1c(O)c3c(c(O)c1C2=O)C[C@@](O)(C(=O)CO)C[C@@H]3O[C@H]1C[C@H](N)[C@H](O)[C@H](C)O1` [DOXORUBICIN], the IC50 in the assay with CCRF-CEM is 0.0369 µM; with ADR5000 cell line [1], greater than 5.2 µM. The result in the assay with ADR5000 cell line [8] was Active. Besides, in the assay with ADR5000 cell line [9], the outcome was inactive.
